Assay results: ChEMBL document CHEMBL1131413, “Mutational evidence for a common kappa antagonist binding pocket in the wild-type kappa and mutant mu[K303E] opioid receptors” (J Med Chem, 1998)

Tests used:
[1] = molecular target: Kappa-type opioid receptor (Rattus norvegicus, UniProt P34975, E297K); assay: Mutant factor of the compound against kappa[E297K] with Opioid receptor kappa 1 for binding affinity.
[2] = molecular target: Opioid receptors; mu & kappa (Homo sapiens) (UniProt P41145+P35372); assay: Ratio of Ke value to kappa receptor to that of mu receptor; type: protein assay
Procedure, shortened: (§1)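 Selectivity ratios were taken from Ke values measured in smooth muscle (100 nM antagonist, 15 min preincubation). Kappa Ke came from guinea-pig ileum with ethylketazocine, mu Ke from guinea-pig ileum with morphine, and delta Ke from mouse vas deferens with DADLE.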

[3] = molecular target: Kappa-type opioid receptor (Rattus norvegicus) (UniProt P34975); assay: Effect on binding affinity of mutational exchange of Glu297 in the Opioid receptor kappa 1 in transiently expressed […] cells activity expressed as binding ratio with nor-BNI.
[4] = molecular target: Kappa-type opioid receptor (Rattus norvegicus, UniProt P34975); assay: Effect on binding affinity of mutational exchange of Glu297 in the Opioid receptor kappa 1 in transiently expressed […] cells activity expressed as binding affinity.; type: cell-based
[5] = molecular target: Opioid receptors; delta & kappa (Homo sapiens) (UniProt P41145+P41143); assay: Ratio of Ke value to kappa receptor to that of delta receptor; type: protein assay; procedure, shortened: as §1
Mu-type opioid receptor = Mu-type opioid receptor (Rattus norvegicus, UniProt P33535); assay: Effect on binding affinity of mutational exchange of Lys303 in the Opioid receptor mu 1 in transiently expressed […] cells activity expressed as binding affinity.; type: cell-based
[6] = molecular target: Kappa-type opioid receptor (Cavia porcellus) (UniProt P41144); assay: Opioid antagonist potencies against Opioid receptor kappa 1 from guinea pig ileum employing ethylketazocine (EKC) as agonist.; type: functional, tissue-based
Procedure, shortened: (§2)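 Electrically stimulated guinea-pig ileal longitudinal muscle. Antagonist at 100 nM was incubated 15 min before agonist (ethylketazocine for kappa, morphine for mu). Ke = [antagonist]/(IC50 ratio − 1), where the IC50 ratio is agonist IC50 with antagonist over agonist IC50 alone in the same preparation. Ke is the mean of at least three IC50 ratios.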

[7] = molecular target: Delta-type opioid receptor (Mus musculus) (UniProt P32300); assay: Opioid antagonist potencies against Opioid receptor delta 1 from mouse vas-deferens preparation employing [D-Ala2,D-Leu5]enkephalin (DADLE) as agonist.; type: functional
Procedure, shortened: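 Electrically stimulated mouse vas deferens. Antagonist at 100 nM was incubated 15 min before the agonist DADLE. Ke = [antagonist]/(IC50 ratio − 1), using agonist IC50 with versus without antagonist in the same preparation. Ke is from an average of at least three IC50 ratios.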

[8] = molecular target: Mu-type opioid receptor (Cavia porcellus) (UniProt P97266); assay: Opioid antagonist potencies against Opioid receptor mu 1 from guinea pig ileum employing morphine(M) as agonist.; type: functional, tissue-based; procedure, shortened: as §2
Sequence of Mu-type opioid receptor (Cavia porcellus) (P97266 whole entry): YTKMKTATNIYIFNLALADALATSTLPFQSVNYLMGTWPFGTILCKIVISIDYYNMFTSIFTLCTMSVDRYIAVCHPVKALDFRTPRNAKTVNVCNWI

Sequence of Kappa-type opioid receptor (Rattus norvegicus) (P34975 whole entry): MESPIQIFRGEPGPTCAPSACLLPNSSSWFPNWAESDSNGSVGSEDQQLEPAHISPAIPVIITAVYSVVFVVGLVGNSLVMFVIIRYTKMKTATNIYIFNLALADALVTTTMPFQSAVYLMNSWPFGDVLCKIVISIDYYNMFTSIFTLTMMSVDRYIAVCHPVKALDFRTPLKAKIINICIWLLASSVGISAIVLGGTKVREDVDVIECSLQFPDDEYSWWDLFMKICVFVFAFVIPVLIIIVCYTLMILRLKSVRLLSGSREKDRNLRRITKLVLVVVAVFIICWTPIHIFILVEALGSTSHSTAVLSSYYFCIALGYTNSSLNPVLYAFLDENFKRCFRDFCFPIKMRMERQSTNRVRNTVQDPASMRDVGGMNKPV
Sequence of Opioid receptors; delta & kappa (Homo sapiens) (P41143 whole entry, looked up): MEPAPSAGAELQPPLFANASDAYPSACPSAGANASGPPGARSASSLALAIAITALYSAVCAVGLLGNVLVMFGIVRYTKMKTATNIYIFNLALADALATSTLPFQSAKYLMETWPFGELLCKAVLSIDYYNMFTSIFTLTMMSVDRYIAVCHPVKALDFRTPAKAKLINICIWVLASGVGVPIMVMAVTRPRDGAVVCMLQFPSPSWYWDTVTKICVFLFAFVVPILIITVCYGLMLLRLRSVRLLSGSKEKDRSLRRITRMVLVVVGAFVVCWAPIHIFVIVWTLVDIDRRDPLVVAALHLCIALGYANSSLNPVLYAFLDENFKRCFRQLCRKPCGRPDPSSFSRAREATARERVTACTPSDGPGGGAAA
Sequence of Opioid receptors; delta & kappa (Homo sapiens) (P41145 whole entry, looked up): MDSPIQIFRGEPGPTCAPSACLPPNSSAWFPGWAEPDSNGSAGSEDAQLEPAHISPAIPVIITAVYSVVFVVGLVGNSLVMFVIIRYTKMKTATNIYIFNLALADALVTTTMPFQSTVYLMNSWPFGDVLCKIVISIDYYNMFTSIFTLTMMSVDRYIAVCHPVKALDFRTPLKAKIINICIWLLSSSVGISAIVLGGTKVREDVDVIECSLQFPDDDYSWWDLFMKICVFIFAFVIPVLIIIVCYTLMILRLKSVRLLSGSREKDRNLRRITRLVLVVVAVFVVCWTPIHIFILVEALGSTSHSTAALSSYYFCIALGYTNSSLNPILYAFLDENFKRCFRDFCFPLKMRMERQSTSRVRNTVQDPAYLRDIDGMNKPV
Sequence of Opioid receptors; mu & kappa (Homo sapiens) (P35372 whole entry, looked up): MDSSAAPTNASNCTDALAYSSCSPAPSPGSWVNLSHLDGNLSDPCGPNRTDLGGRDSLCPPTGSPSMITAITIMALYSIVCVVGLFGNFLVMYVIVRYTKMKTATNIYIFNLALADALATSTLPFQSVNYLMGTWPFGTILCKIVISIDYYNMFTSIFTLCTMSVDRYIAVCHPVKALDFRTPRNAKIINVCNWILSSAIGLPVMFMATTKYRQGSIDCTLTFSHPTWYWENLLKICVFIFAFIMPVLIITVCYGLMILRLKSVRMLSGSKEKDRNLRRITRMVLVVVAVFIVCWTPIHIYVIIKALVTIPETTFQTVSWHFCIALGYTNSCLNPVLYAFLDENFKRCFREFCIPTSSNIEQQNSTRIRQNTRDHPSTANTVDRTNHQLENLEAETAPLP
Sequence of Opioid receptors; mu & kappa (Homo sapiens) (P41145 whole entry, looked up): as the sequence (P41145 whole entry, looked up) above
Sequence of Kappa-type opioid receptor (Rattus norvegicus, UniProt P34975, E297K) (P34975 whole entry E297K): as the sequence (P34975 whole entry) above, with E297K counted along it
Sequence of Kappa-type opioid receptor (Rattus norvegicus, UniProt P34975) (P34975 whole entry, looked up): as the sequence (P34975 whole entry) above
Sequence of Mu-type opioid receptor (P33535 whole entry, looked up): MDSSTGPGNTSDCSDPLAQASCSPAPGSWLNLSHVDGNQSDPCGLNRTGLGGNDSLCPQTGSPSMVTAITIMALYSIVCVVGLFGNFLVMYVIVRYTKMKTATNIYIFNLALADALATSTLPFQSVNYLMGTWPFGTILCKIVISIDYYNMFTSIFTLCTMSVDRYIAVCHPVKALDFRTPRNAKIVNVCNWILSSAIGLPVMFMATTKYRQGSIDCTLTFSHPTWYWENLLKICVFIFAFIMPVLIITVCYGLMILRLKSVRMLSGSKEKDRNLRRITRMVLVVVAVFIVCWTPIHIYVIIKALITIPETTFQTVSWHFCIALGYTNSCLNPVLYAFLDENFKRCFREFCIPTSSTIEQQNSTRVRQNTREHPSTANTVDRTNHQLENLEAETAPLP
Sequence of Delta-type opioid receptor (Mus musculus) (P32300 whole entry): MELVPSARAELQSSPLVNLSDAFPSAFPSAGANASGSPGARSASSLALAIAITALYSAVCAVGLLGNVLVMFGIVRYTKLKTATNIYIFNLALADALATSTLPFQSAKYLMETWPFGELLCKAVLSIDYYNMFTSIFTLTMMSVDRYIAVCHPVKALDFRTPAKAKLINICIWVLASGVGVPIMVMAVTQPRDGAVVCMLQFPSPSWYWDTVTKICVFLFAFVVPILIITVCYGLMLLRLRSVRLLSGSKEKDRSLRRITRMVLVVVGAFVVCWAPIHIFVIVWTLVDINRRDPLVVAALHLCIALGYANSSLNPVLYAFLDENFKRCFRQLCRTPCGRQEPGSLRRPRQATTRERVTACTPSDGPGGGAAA
Sequence of Kappa-type opioid receptor (Cavia porcellus) (P41144 whole entry): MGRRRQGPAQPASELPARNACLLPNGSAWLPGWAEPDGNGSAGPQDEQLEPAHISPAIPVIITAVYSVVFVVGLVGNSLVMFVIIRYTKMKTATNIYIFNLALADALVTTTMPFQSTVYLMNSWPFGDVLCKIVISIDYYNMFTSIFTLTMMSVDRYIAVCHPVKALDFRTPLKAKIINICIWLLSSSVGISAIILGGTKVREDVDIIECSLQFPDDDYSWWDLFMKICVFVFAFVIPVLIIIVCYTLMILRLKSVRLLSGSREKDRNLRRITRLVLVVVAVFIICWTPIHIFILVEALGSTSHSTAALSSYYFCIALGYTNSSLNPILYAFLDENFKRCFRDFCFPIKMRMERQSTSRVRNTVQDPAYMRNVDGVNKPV

| SMILES | Ki [1] [nM] | Selectivity [2] | Fana [3] | Ki [4] [nM] | Selectivity [5] | Ki (Mu-type opioid receptor) [nM] | Ke [6] [nM] | Ke [7] [nM] | Ke [8] [nM] |
| --- | --- | --- | --- | --- | --- | --- | --- | --- | --- |
| N=C(N)Nc1ccc2[nH]c3c(c2c1)C[C@@]1(O)[C@H]2Cc4ccc(O)c5c4[C@@]1(CCN2CC1CC1)[C@H]3O5 [GUANIDINONALTRINDOLE] | 12.9 | 208 | 0.75 | 0.09 | 799 | 9.23 | – | – | – |
| Oc1ccc2c3c1O[C@H]1c4[nH]c5c(c4C[C@@]4(O)[C@@H](C2)N(CC2CC2)CC[C@]314)C[C@@]1(O)[C@H]2Cc3ccc(O)c4c3[C@@]1(CCN2CC1CC1)[C@H]5O4 | – | – | 1 | – | – | – | – | – | – |
| N#CN/C(N)=N/c1ccc2[nH]c3c(c2c1)C[C@@]1(O)C2Cc4ccc(O)c5c4[C@@]1(CCN2CC1CC1)[C@H]3O5 | – | 5 | 2.25 | – | 3 | – | 3.13 | 9.08 | 16.1 |
| N#CN=C(N)Nc1ccc2[nH]c3c(c2c1)C[C@@]1(O)C2Cc4ccc(O)c5c4[C@@]1(CCN2CC1CC1)[C@H]3O5 | 2.48 | – | – | 0.27 | – | 4.04 | – | – | – |
